Values after ≈ are worked out from the molar mass of the structure shown.
Legend:
Human alphaherpesvirus 1 [1] = assay: Antiviral activity against HSV1 infected in african green monkey Vero cells after 6 hrs by plaque reduction assay; format: functional; set-up: scale not given: the % may be the effect or the level left
Method in brief: (§1)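 Modified plaque reduction in 96-well trays with no thickening overlay. Compounds dissolved in DMSO and diluted into medium, then serially diluted and added in triplicate to confluent Vero monolayers. Titred HSV-1 added in medium with 10% calf serum. Incubated 6 h at 37 °C, 5% CO2. Cells fixed with 3.7% formaldehyde and examined visually. The end-point concentration was taken from the dilution series.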

Human alphaherpesvirus 1 [2] = assay: Antiviral activity against HSV1 infected in african green monkey Vero cells assessed as minimum antiviral concentration after 6 hrs; format: functional; method in brief: as §1
Vero = assay: Cytotoxicity against african green monkey Vero cells assessed as loss of monolayer present around the plaques; format: cell-based; settings: Chlorocebus sabaeus
Method in brief: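 Vero monolayers in serial-dilution trays with HSV-1, run in triplicate, 6 h at 37 °C, 5% CO2. Cells fixed with 3.7% formaldehyde and examined visually. IC50 is the concentration giving about 50% loss of the monolayer around HSV-1 plaques.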

[3] = tested on: Human immunodeficiency virus 1; assay: Antiviral activity against HIV1 infected in human CEM cells assessed as protection against virus-induced cytopathic effect after 6 days by XTT assay; format: functional, organism-based; settings: Human immunodeficiency virus 1, CCRF-CEM, 144 h
Method in brief: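 CEM T4 lymphocytes received serially diluted compounds (DMSO stock diluted 1:100 in medium, 1:200 final dilution), then HIV-1. Incubated 6 days at 37 °C, 5% CO2. Formazan read spectrophotometrically after XTT, with microscopic check for viable cells. EC50 is the concentration giving 50% protection against the HIV cytopathic effect. AZT-treated wells served as positive control.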

CCRF-CEM = assay: Cytotoxicity against […] human CEM cells after 6 days by XTT assay; format: cell-based; settings: 144 h
Method in brief: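 Uninfected CEM cultures given serial compound dilutions (DMSO, 1:200 final dilution). Incubated 6 days at 37 °C, 5% CO2, then read by XTT formazan. IC50 is the molar concentration causing 50% inhibition of cell growth.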

[4] = Therapeutic index, ratio of IC50 for human CEM cells to EC50 for HIV1; format: cell-based, CCRF-CEM; settings: read-out: Ratio IC50/EC50
Method in brief: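 CEM T4 lymphocytes, with or without HIV-1, were incubated with serially diluted compounds (DMSO solution diluted 1:100 in medium; 1:200 final dilution after cells and virus were added) at 37 °C in 5% CO2 for 6 days. Controls were untreated and AZT-treated. Read-out was XTT formazan, measured spectrophotometrically plus microscopy. EC50 is 50% protection from cytopathic effect; IC50 is 50% growth inhibition in uninfected cultures.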

Escherichia coli [5] = assay: Antibacterial activity against Escherichia coli MTCC 41 after 12 to 16 hrs by turbidity assay; format: functional
Method in brief: (§2)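 Broth dilution MIC in LB broth. Tubes inoculated, incubated 12–16 h and scored by eye for turbidity (growth) versus clear (no growth).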

Escherichia coli [6] = assay: Antibacterial activity against Escherichia coli MTCC 41 at 128 mg/ml after 16 hrs by disk diffusion test; format: functional; set-up: dose or concentration left out as unconfirmed; settings: MTCC 41, 16 h, read-out: IZ
Escherichia coli [7] = assay: Antibacterial activity against Escherichia coli MTCC 41 at 64 mg/ml after 16 hrs by disk diffusion test; format: functional; set-up: dose or concentration left out as unconfirmed; settings: MTCC 41, 16 h, read-out: IZ
Staphylococcus aureus [8] = assay: Antibacterial activity against Staphylococcus aureus MTCC 1144 after 12 to 16 hrs by turbidity assay; format: functional; method in brief: as §2
Staphylococcus aureus [9] = assay: Antibacterial activity against Staphylococcus aureus MTCC 1144 at 128 mg/ml after 16 hrs by disk diffusion test; format: functional; set-up: dose or concentration left out as unconfirmed; settings: MTCC 1144, 16 h, read-out: IZ
Staphylococcus aureus [10] = assay: Antibacterial activity against Staphylococcus aureus MTCC 1144 at 64 mg/ml after 16 hrs by disk diffusion test; format: functional; settings: MTCC 1144, 16 h, read-out: IZ
Method in brief: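 Disk diffusion (zone of inhibition). Bacterial isolate spread evenly over an agar plate. A filter disk carrying a known amount of compound was placed on the surface and the compound left to diffuse. The inhibition zone in the lawn was read after 16 h incubation.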

Pseudomonas putida [11] = assay: Antibacterial activity against ampicillin-resistant Pseudomonas putida MTCC 1072 after 12 to 16 hrs by turbidity assay; format: functional; method in brief: as §2
Pseudomonas putida [12] = assay: Antibacterial activity against ampicillin-resistant Pseudomonas putida MTCC 1072 at 128 mg/ml after 16 hrs by disk diffusion test; format: functional; set-up: dose or concentration left out as unconfirmed; settings: MTCC 1072, 16 h, read-out: IZ
Pseudomonas putida [13] = assay: Antibacterial activity against ampicillin-resistant Pseudomonas putida MTCC 1072 at 64 mg/ml after 16 hrs by disk diffusion test; format: functional; set-up: dose or concentration left out as unconfirmed; settings: MTCC 1072, 16 h, read-out: IZ

Structure (SMILES): OC[C@H]1O[C@@H](Sc2nc3sc4c(c3c(=S)[nH]2)CCCC4)[C@@H](O)[C@@H]1O
- Activity (Human alphaherpesvirus 1 [1]): 30%
- MAC (Human alphaherpesvirus 1 [2]): 0.29 µM
- IC50 (Vero): > 1.7 µM
- EC50 [3]: > 100 µM
- IC50 (CCRF-CEM): > 100 µM
- selectivity ratio [4]: > 1
- MIC (Escherichia coli [5]): 128 µg/mL (≈ 331 µM)
- zone of inhibition (Escherichia coli [6]): > 3 mm
- zone of inhibition (Escherichia coli [7]): > 2 mm
- MIC (Staphylococcus aureus [8]): > 128 µg/mL
- zone of inhibition (Staphylococcus aureus [9]): > 2 mm
- zone of inhibition at 64000 µg/mL (Staphylococcus aureus [10]): > 2 mm
- MIC (Pseudomonas putida [11]): 64 µg/mL (≈ 166 µM)
- zone of inhibition (Pseudomonas putida [12]): > 3 mm
- zone of inhibition (Pseudomonas putida [13]): > 3 mm

Source: ChEMBL document CHEMBL1240504, “Synthesis of substituted thieno[2,3-d]pyrimidine-2,4-dithiones and their S-glycoside analogues as potential antiviral and antibacterial agents” (Eur J Med Chem, 2010)
